The test system of experiment [1] is Vas deferens. Put plainly: Inhibition of norepinephrine uptake in Sprague-Dawley rat vas deferens at 1 x 10^-4 M after 60 mins by fluorometric analysis. Type of experiment: functional. In short, it runs like this: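 Rat vas deferens pieces (50–60 mg, two per rat) incubated free-floating for 60 min at 37° in oxygenated Tyrode's with NE 1.5×10^-7 M, with or without test agent at 1×10^-4 M. Tissue then washed three times for 5 sec, and total catecholamines estimated fluorometrically by autoanalyzer. Mean ± SE of five experiments; t test vs control.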

Experiment [2] is filed under the species Oryctolagus cuniculus. The experiment in a line: Inhibition of spontaneous contractions in isolated rabbit atria at 1 x 10^-3 M. Type of experiment: functional. Particulars: Cardiac atrium.
Experiment [3] is filed under the species Rattus norvegicus. The experiment in a line: (§1) Potentiation of D(-)-norepinephrine-induced contraction in reserpine-treated Sprague-Dawley rat vas deferens assessed as contraction level at 1 x 10^-4 M relative to norepinephrine. The experiment is classed as functional. In a few lines:
(§2)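 Rats were reserpinized with 5 mg/kg ip 24 hr before the experiment. Vasa deferentia were then set up in Tyrode's solution at 37°, gassed with 95% O2/5% CO2. Cumulative NE curves over 3×10^-7 to 3×10^-5 M, with test agent present. Isotonic contractions recorded kymographically. Response as percent of NE cumulative maximum; mean ± SE; t test.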

Experiment [4] concerns Vas deferens. Put plainly: Inhibition of D(-)-norepinephrine-induced contraction in Sprague-Dawley rat vas deferens assessed as contraction level at 1 x 10^-3 M relative to norepinephrine. Type of experiment: functional. Further details: scale not given: the % may be the effect or the level left. In a few lines:
(§3)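 Isolated vasa deferentia from male Sprague–Dawley rats (300–350 g) in a 10-ml bath of Tyrode's solution, 37°, gassed with 95% O2/5% CO2. Cumulative NE dose-response curves over 3×10^-7 to 3×10^-5 M, with test agent at 1×10^-4 or 1×10^-3 M. Isotonic contractions recorded kymographically, 5 min between contractions after washout. Response expressed as percent of NE cumulative maximum (=100%), calculated per preparation. PD2 given as mean ± SE of ten curves; t test.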

The species entered for experiment [5] is Rattus norvegicus. The experiment in a line: Potentiation of D(-)-norepinephrine-induced contraction in reserpine-treated Sprague-Dawley rat vas deferens at 1 x 10^-2 M relative to control. The experiment is classed as functional, tissue-based. In short, it runs like this: as §2
Experiment [6] in a line: Induction of norepinephrine release in Sprague-Dawley rat vas deferens at 1 x 10^-4 M after 30 mins by fluorometric analysis. Type of experiment: functional. In short, it runs like this: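 Rat vas deferens pieces incubated 30 min in oxygenated Tyrode's with agent at 1×10^-4 M. Total catecholamines then measured fluorometrically by autoanalyzer. Mean ± SE of five experiments; t test vs control.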

Experiment [7] is filed under the species Rattus norvegicus. The experiment in a line: (§4) Potentiation of D(-)-norepinephrine-induced contraction in reserpine-treated Sprague-Dawley rat vas deferens assessed as contraction level at 1 x 10^-3 M relative to norepinephrine. The experiment is classed as functional. In a few lines: as §2
Experiment [8] is filed under the species Oryctolagus cuniculus. Put plainly: Increase in spontaneous contractions in isolated rabbit atria at 1 x 10^-4 M. Type of experiment: functional. Particulars: Cardiac atrium.
For experiment [9], the system named is Canis familiaris. The experiment in a line: Reduction of blood pressure in mongrel dog at 1 to 2 mg/kg, iv by electrocardiograph analysis. Type of experiment: functional, organism-based. The conditions noted are these: Canis lupus familiaris. In short, it runs like this: (§5)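 Dog blood pressure recorded after iv injection via a right femoral vein cannula (1–2 mg/kg), each dose washed in with 0.5 ml saline. Where stated, β blockade with propranolol 2 mg/kg, checked for adequacy with […].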

A short description of experiment [10]: Potentiation of D(-)-norepinephrine-induced contraction in Sprague-Dawley rat vas deferens assessed as contraction level at 1 x 10^-4 M relative to norepinephrine. The experiment is classed as functional. In short, it runs like this:
as §3

The test system of experiment [11] is Canis familiaris. The experiment in a line: Reduction of diastolic blood pressure in mongrel dog at 1 to 2 mg/kg, iv up to 30 mins by electrocardiograph analysis in presence of alpha-blocker phenoxybenzamine. Type of experiment: functional, Canis lupus familiaris, Artery. Particulars: dose mg/kg 1-2. In a few lines: (§6)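 Dogs pretreated with phenoxybenzamine 3 mg/kg as α-blocker, blockade checked with […]. Test agents given iv (1–2 mg/kg) via a femoral vein cannula, washed in with 0.5 ml saline; tracheotomized animals. Systolic, diastolic and pulse pressure followed over an initial 30-sec phase and a second phase of about 30 min.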

Experiment [12] concerns Canis familiaris. The experiment in a line: Reduction of pulse pressure in mongrel dog at 1 to 2 mg/kg, iv up to 30 seconds by electrocardiograph analysis in presence of alpha-blocker phenoxybenzamine. The experiment is classed as functional, organism-based. The conditions noted are these: Canis lupus familiaris. In a few lines: as §6
For experiment [13], the system named is Canis familiaris. The experiment in a line: Reduction of systolic blood pressure in mongrel dog at 1 to 2 mg/kg, iv up to 30 seconds by electrocardiograph analysis in presence of alpha-blocker phenoxybenzamine. Type of experiment: functional, Canis lupus familiaris, Artery. The conditions noted are these: dose mg/kg 1-2. In a few lines:
as §6

The test system of experiment [14] is Canis familiaris. The experiment in a line: Reduction of blood pressure in mongrel dog at 1 to 2 mg/kg, iv by electrocardiograph analysis in presence of propranolol. Particulars: Canis lupus familiaris. The experiment is classed as functional, organism-based. In short, it runs like this: as §5
In experiment [15] the test system is Canis familiaris. Put plainly: Reduction of systolic blood pressure in mongrel dog at 1 to 2 mg/kg, iv up to 30 mins by electrocardiograph analysis in presence of alpha-blocker phenoxybenzamine. Particulars: dose mg/kg 1-2. The experiment is classed as functional, Canis lupus familiaris, Artery. In short, it runs like this:
as §6

Experiment [16] has as its system Canis familiaris. The experiment in a line: Reduction of diastolic blood pressure in mongrel dog at 1 to 2 mg/kg, iv up to 30 seconds by electrocardiograph analysis in presence of alpha-blocker phenoxybenzamine. Type of experiment: functional, Canis lupus familiaris, Artery. The conditions noted are these: dose mg/kg 1-2. In a few lines:
as §6

In experiment [17] the test system is Canis familiaris. The experiment in a line: Reduction of pulse pressure in mongrel dog at 1 to 2 mg/kg, iv up to 30 mins by electrocardiograph analysis in presence of alpha-blocker phenoxybenzamine. The experiment is classed as functional, Canis lupus familiaris. Particulars: dose mg/kg 1-2. In short, it runs like this:
as §6

The species named for experiment [18] is Oryctolagus cuniculus. Put plainly: Inhibition of spontaneous contractions in isolated rabbit atria at 1 x 10^-4 M. The experiment is classed as functional. Particulars: Cardiac atrium.
A short description of experiment [19]: as §1. The experiment is classed as functional. In a few lines:
as §2

A short description of experiment [20]: as §4. The experiment is classed as functional. In short, it runs like this:
as §2

Experiment [21] in a line: Potentiation of D(-)-norepinephrine-induced contraction in Sprague-Dawley rat vas deferens assessed as contraction level at 1 x 10^-2 M relative to norepinephrine. The experiment is classed as functional.
Experiment [22] relates to Canis familiaris. Put plainly: Increase in pulse pressure in mongrel dog at 2 mg/kg, iv by electrocardiograph analysis. The experiment is classed as functional, Canis lupus familiaris.
Experiment [23] has as its system Canis familiaris. Put plainly: Reduction of systolic blood pressure in mongrel dog at 2 mg/kg, iv by electrocardiograph analysis in presence of alpha-blocker phenoxybenzamine. The experiment is classed as functional, organism-based. Further details: dose 2 mg/kg. The conditions noted are these: Canis lupus familiaris, Artery.
Experiment [24] has as its system Canis familiaris. Put plainly: Induction of beta-adrenergic response in mongrel dog at 2 mg/kg, iv by electrocardiograph analysis in presence of propranolol. Further details: dose 2 mg/kg. Particulars: Canis lupus familiaris. Type of experiment: functional, organism-based.
The subject of experiment [25] is Canis familiaris. Put plainly: Reduction of pulse pressure in mongrel dog at 2 mg/kg, iv by electrocardiograph analysis in presence of alpha-blocker phenoxybenzamine. Type of experiment: functional, organism-based. Further details: dose 2 mg/kg. The conditions noted are these: Canis lupus familiaris.
Experiment [26] has as its system Canis familiaris. The experiment in a line: Increase in diastolic blood pressure in mongrel dog at 2 mg/kg, iv by electrocardiograph analysis. The experiment is classed as functional, Canis lupus familiaris, Artery.
In experiment [27] the test system is Canis familiaris. The experiment in a line: Increase in systolic blood pressure in mongrel dog at 2 mg/kg, iv by electrocardiograph analysis. The experiment is classed as functional, Canis lupus familiaris, Artery.
Experiment [28] deals with Canis familiaris. Put plainly: Induction of beta-adrenergic response in mongrel dog at 2 mg/kg, iv by electrocardiograph analysis. Type of experiment: functional, organism-based. Further details: dose 2 mg/kg. Particulars: Canis lupus familiaris.
Experiment [29] deals with Canis familiaris. The experiment in a line: Reduction of diastolic blood pressure in mongrel dog at 2 mg/kg, iv by electrocardiograph analysis in presence of alpha-blocker phenoxybenzamine. The experiment is classed as functional, organism-based. Details: dose 2 mg/kg. The conditions noted are these: Canis lupus familiaris, Artery.
In experiment [30] the test system is Canis familiaris. The experiment in a line: Reduction of blood pressure in iv dosed mongrel dog by electrocardiograph analysis in presence of hexamethonium and atropine. Type of experiment: functional, organism-based. Particulars: Canis lupus familiaris.

This note sets out measurements from ChEMBL document CHEMBL3272180, “A conformational study of beta-phenethanolamine receptor sites. 8. Pharmacological study of 3-isopropylamino-2-phenyl-trans-2-decalols” (1976).

Active and inactive are the calls of the source. The rule behind the calls is not given here.

For the molecule `CC(C)N[C@@H]1C[C@@H]2CCCC[C@H]2C[C@@]1(O)c1ccccc1`, the Activity worked out at 9.5 µg/g in the experiment on Vas deferens [1], 16% in the experiment with Vas deferens [4], 8.1 µg/g in experiment [6] and 94% in experiment [10]. The inhibition entry in the experiment listed under Oryctolagus cuniculus [2] was “Active”. Further, the result in the experiment listed under Rattus norvegicus [3], in the experiment filed under Rattus norvegicus [5], in the experiment filed under Rattus norvegicus [7], in the experiment filed under Oryctolagus cuniculus [8] and in the experiment on Canis familiaris [9] was Active.

For the molecule `CC(C)N[C@H]1C[C@@H]2CCCC[C@H]2C[C@@]1(O)c1ccccc1`, the Activity in the experiment on Canis familiaris [11] worked out at 30 mmHg; in the experiment on Vas deferens [1], 9.6 µg/g; in the experiment with Canis familiaris [13], 50 mmHg; with Vas deferens [4] it was 10%; in [6] it was 7.8 µg/g; in the experiment on Canis familiaris [15], 15 mmHg. In addition, the Activity in the experiment on Canis familiaris [16] came to 50 mmHg; in experiment [10], 96%; with Canis familiaris [17], 15 mmHg. The inhibition result in the experiment listed under Oryctolagus cuniculus [2] is “Active”. Moreover, the result in the experiment with Canis familiaris [12], in the experiment listed under Rattus norvegicus [3], in the experiment listed under Rattus norvegicus [5], in the experiment on Canis familiaris [14], in the experiment listed under Rattus norvegicus [7] and in the experiment listed under Oryctolagus cuniculus [8] was Active. The outcome in the experiment on Canis familiaris [9] was Active.

For `CC(C)N[C@@H]1C[C@@H]2CCCC[C@H]2C[C@]1(O)c1ccccc1`, the Activity in the experiment with Vas deferens [1] came out at 9.3 µg/g; in the experiment on Vas deferens [4], 85%; in experiment [6], 7.7 µg/g; in experiment [10], 128%. Besides, the result in the experiment listed under Rattus norvegicus [3], in the experiment filed under Rattus norvegicus [5], in the experiment listed under Rattus norvegicus [7] and with Canis familiaris [9] was Active. In addition, the inhibition result in the experiment listed under Oryctolagus cuniculus [18] was “Active”.

Regarding `CC(C)N[C@H]1C[C@@H]2CCCC[C@H]2C[C@]1(O)c1ccccc1`, the Activity in the experiment on Vas deferens [1] was determined as 9.1 µg/g; in experiment [19] it was 130%; in the experiment with Vas deferens [4], 88%; in experiment [6], 7.9 µg/g; in experiment [20], 84%; in experiment [10] it was 132%. In addition, the inhibition result in the experiment listed under Oryctolagus cuniculus [2] was “Active”. For the same molecule, the outcome in the experiment filed under Rattus norvegicus [5], in the experiment listed under Oryctolagus cuniculus [8] and in the experiment on Canis familiaris [9] was Active.

Turning to `CC(C)N[C@H](C)[C@H](O)c1ccccc1`, the Activity in the experiment on Vas deferens [1] came to 9.3 µg/g; in experiment [21] it was 70%; in [6] it was 7.4 µg/g; in [10], 145%. Further, the inhibition result in the experiment listed under Oryctolagus cuniculus [2] was “Active”. In addition, the result in the experiment listed under Rattus norvegicus [3], in the experiment filed under Rattus norvegicus [5], in the experiment listed under Rattus norvegicus [7] and with Canis familiaris [9] was Active.

`CN[C@@H](C)[C@H](O)c1ccccc1` [EPHEDRINE]: the Activity in the experiment on Canis familiaris [22], in the experiment with Canis familiaris [26] and in the experiment on Canis familiaris [27] was 40 mmHg each time. For the same molecule, the outcome in the experiment on Canis familiaris [23], in the experiment with Canis familiaris [24], with Canis familiaris [25] and in the experiment with Canis familiaris [29] was inactive. The result in the experiment on Canis familiaris [28] was Active.

With `CC(C)N[C@@H](C)[C@H](O)c1ccccc1`, the Activity in the experiment with Canis familiaris [11] stood at 30 mmHg; in the experiment with Vas deferens [1] it was 9.2 µg/g; with Canis familiaris [13] it was 50 mmHg; in experiment [21], 90%; in [6] it was 7 µg/g; with Canis familiaris [15], 15 mmHg. Moreover, the Activity in the experiment with Canis familiaris [16] is reported as 50 mmHg; in experiment [10], 158%; in the experiment on Canis familiaris [17] it was 15 mmHg. Besides, the result in the experiment on Canis familiaris [12], in the experiment listed under Rattus norvegicus [3], in the experiment filed under Rattus norvegicus [5], with Canis familiaris [14], in the experiment on Canis familiaris [30] and in the experiment listed under Rattus norvegicus [7] was Active. Moreover, the result with Canis familiaris [9] was Active. Besides, the inhibition result in the experiment filed under Oryctolagus cuniculus [18] was “Active”.
